For seven compounds, cytotoxicity results are on record in ChEMBL document CHEMBL1146145, “Isobrassinin and its analogues: novel types of antiproliferative agents” (Bioorg Med Chem Lett, 2006).

SMILES strings stand for the structures. Where only a bound is given, the exact number is not on record here.

What all share (settings): read-out: Inhibition
The nature of data set [1]: Cytotoxicity against human HeLa cells at 30 uM. Format: cell-based. Put shortly:
(§1)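 MTT assay. Human HeLa (cervix adenocarcinoma), MCF7 (breast adenocarcinoma) and A431 (squamous skin carcinoma) cells were grown in minimal essential medium with 10% foetal bovine serum, antibiotic–antimycotic agents and non-essential amino acids, then seeded in 96-well plates. On day 2 the medium was replaced with compound-containing medium (DMSO final ≤0.1%). Exposure lasted 72 h, followed by 4 h MTT and DMSO solubilization of the formazan.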

A short description of data set [2]: Cytotoxicity against human A431 cells at 30 uM. Format: cell-based, A-431. Put shortly:
as §1

A short description of data set [3]: Cytotoxicity against human MCF7 cells at 30 uM. Format: cell-based. Put shortly:
as §1

As for `CSC(=S)NCc1cc2ccccc2[nH]1` [ISOBRASSININ], the cytotoxicity at 30 µM in data set [1] was 83.6%; in data set [2] it was 78.6%; in data set [3], 86.2%.
Turning to `CNC(=S)NCc1cc2ccccc2[nH]1`, the cytotoxicity at 30 µM in data set [1], in data set [2] and in data set [3] was less than 10% throughout.
As to `S=C(NCc1cc2ccccc2[nH]1)SCc1ccccc1`, the results for the cytotoxicity at 30 µM in data set [1], in data set [2] and in data set [3] were 76.1%, 70.7% and 89%, respectively.
With `S=C(NCc1cc2ccccc2[nH]1)Nc1ccccc1`, the figures for the cytotoxicity at 30 µM in data set [1], in data set [2] and in data set [3] were 50%, 45.7% and 57.4%, respectively.
On to `CSC(=S)NCc1c[nH]c2ccccc12` [BRASSININ], for which the cytotoxicity at 30 µM in data set [1] worked out at 25.2%; in data set [3], 21.5%.
The corresponding values for `c1ccc(CSC2=NCc3[nH]c4ccccc4c3S2)cc1` are 45.8% and 37.3%.
Consider `CSC1=NCc2[nH]c3ccccc3c2S1` [ISOCYCLOBRASSININ], for which the figures for the cytotoxicity at 30 µM in data set [1], in data set [2] and in data set [3] were 44.5%, less than 10% and less than 10%, respectively.
